Assay outcomes (PubChem BioAssay)
Compounds with a hit are over-represented: about 0.77% of the library has one in this group of screens.
hIAP inh: human IAP inhibitors, primary screen, biochemical, luminescence, uHTS; Intestinal-type alkaline phosphatase (Homo sapiens), P09923; purified IAP, CDP-Star luminescence, 30 min; inhibition, % at 10 µM; 330,000 compounds, 0.12% hits; AID 2544, 2010;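 active means inhibition reaching a set limit with compound at 10 µM in the primary screen, cut at about 35% in these data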
Target sequence (P09923 whole entry, looked up): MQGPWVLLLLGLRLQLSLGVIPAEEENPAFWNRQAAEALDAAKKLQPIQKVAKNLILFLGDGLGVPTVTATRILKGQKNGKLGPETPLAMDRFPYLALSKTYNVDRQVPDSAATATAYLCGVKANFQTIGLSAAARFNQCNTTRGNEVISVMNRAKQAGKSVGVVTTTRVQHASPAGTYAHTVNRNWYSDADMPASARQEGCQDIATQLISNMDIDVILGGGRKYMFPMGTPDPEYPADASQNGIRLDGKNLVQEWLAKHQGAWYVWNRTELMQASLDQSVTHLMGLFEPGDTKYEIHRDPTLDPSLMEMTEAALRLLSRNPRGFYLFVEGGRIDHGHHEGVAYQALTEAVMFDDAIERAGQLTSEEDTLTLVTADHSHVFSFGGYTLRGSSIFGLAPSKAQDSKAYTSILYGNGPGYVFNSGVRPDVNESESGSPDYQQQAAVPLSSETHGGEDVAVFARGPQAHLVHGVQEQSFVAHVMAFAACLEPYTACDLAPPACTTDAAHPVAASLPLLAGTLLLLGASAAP
hIAP activ: human IAP activators, primary screen, biochemical, luminescence, uHTS. purified human IAP, CDP-Star luminescence, 30 min; stronger effect = higher value; 1 = vehicle-only enzyme, 0 = enzyme-free background. Intestinal-type alkaline phosphatase (Homo sapiens), P09923. activation factor at 10 µM. 330,000 compounds, 0.16% hits;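 active means activation factor of the enzyme at least 2-fold when tested at 20 µM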
mIAP inh: inhibitors of mouse IAP, primary screen, biochemical, luminescence, uHTS; intestinal alkaline phosphatase [Mus musculus]; purified mouse IAP, CDP-Star luminescence, 30 min; inhibition, % at 10 µM; 330,000 compounds, 0.2% hits;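 active means inhibition of at least 40% at 10 µM in the primary screen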
bIAP act: bovine intestinal alkaline phosphatase activators, primary screen, biochemical, bovine IAP, CDP-star luminescence. alkaline phosphatase, intestinal [Bos taurus]. purified bovine IAP, 30 min; stronger effect = higher value; fold of DMSO-control signal, blank-subtracted. activation factor at 20 µM. 200,000 compounds, 0.17% hits;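 active means activation factor of 2 or more at 20 µM, a signal rise over negative controls twice the positive control's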
bIAP inhibitor: bovine intestinal alkaline phosphatase inhibitors, primary screen, selectivity assay for TNAP inhibitor project, biochemical, bovine IAP, CDP-star luminescence | inhibition, % at 20 µM | AID 1019, 2008 | 190,000 tested, under 10 active | alkaline phosphatase, intestinal [Bos taurus] | purified bovine IAP, 30 min;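 active means over 50% inhibition of intestinal alkaline phosphatase at 20 µM in the single-dose screen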
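System: Purified bovine intestinal alkaline phosphatase (IAP) enzyme | Input: IAP diluted 1/65,000,000 in the well | Also added: CDP-star chemiluminescent phosphatase substrate, 30 µM final | Dosing: 20 µM single dose | Times: Enzyme reaction for 30 min at room temperature | Detection: Luminescence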
mIAP act: activators of mouse IAP, primary screen, biochemical, luminescence, uHTS | intestinal alkaline phosphatase [Mus musculus] | muIAP, CDP-Star luminescence, 30 min; stronger effect = higher value; 1 = vehicle-only enzyme signal, 0 = enzyme-free wells | activation factor at 10 µM | 330,000 compounds, 0.24% hits;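 active means activation factor of at least 2 at 20 µM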
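Assay system: mouse IAP enzyme / Compound: DMSO-dissolved test compounds / Timing: 30 min, room temperature / Measured by: luminescence from enzymatic CDP-Star hydrolysis / Control set: DMSO-only wells, enzyme-free buffer wells as negative control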
Of the large screens only hits and unclear results are named; the others gave an inactive call.

CCN(CC)CCn1c(NCc2nc3ccccc3n2Cc2ccccc2)nc2ccccc21	bIAP act 2
O=C1OC(/C(=C\Nc2cc(Cl)ccc2O)[N+](=O)[O-])c2ccccc21 (stereo not drawn)	none
CCCOc1ccc(C(=O)NCC(c2ccco2)N(C)C)cc1OC (stereo not drawn)	none
O=C(NCc1ccccc1)NC1(C(=O)N2CCN(c3ccccc3)CC2)CCCCC1	bIAP act 2.1, mIAP act 2.3
C[C@H](CO)N1C[C@H](C)[C@H](CN(C)Cc2ccccc2)Oc2c(NC(=O)Nc3ccc(F)cc3)cccc2C1=O	none (no result: bIAP act, bIAP inhibitor)
NNC(=O)Nc1cccc(C(F)(F)F)c1	none
C#CCOCCOCCOCCNc1nc(N2CCN(C(=O)C(Cc3cc4ccccc4[nH]3)n3cc(C(N)C(C)CC)nn3)CC2)nc(N2CCN(C(=O)C(Cc3cc4ccccc4[nH]3)n3cc(C(N)C(C)CC)nn3)CC2)n1 (stereo not drawn)	bIAP act 3.9
COc1ccc(NC(=O)Nc2ccc3c(c2)C(=O)N([C@H](C)CO)C[C@H](C)[C@@H](CN(C)C(=O)Nc2ccccc2)O3)cc1	mIAP act 2.9 (no result: bIAP act, bIAP inhibitor)
CC(C)=CCC/C(C)=C/CNC(=O)C[C@H]1C[C@H](C(=O)N2CCCCC2)[C@@]2(C)c3[nH]c4ccc(Cl)cc4c3CCN2C1=O	none (no result: hIAP inh, hIAP activ, bIAP act, bIAP inhibitor)
CCOc1ccc(S(=O)(=O)NN)cc1	bIAP act 2
Cc1cc(C)nc(/N=C(\N)Nc2ccc(-c3ccccc3)cc2)n1	bIAP act 3.7
CCc1cccc(NC(=O)CCCCCC2NC(=O)NC2C)c1 (stereo not drawn)	none
COC(=O)c1ccccc1NC(=O)NCCc1ccccc1OC	none
CC(C)NC(=O)N(C)C[C@H]1Oc2ccc(NC(=O)Nc3ccc(C(F)(F)F)cc3)cc2C(=O)N([C@H](C)CO)C[C@@H]1C	mIAP act 2.4 (no result: bIAP act, bIAP inhibitor)
Cc1ccc(CN2CC(C(=O)NCCCSc3ccccc3)CC2=O)cc1 (stereo not drawn)	none (no result: bIAP act, bIAP inhibitor)
O=C(CNC(=S)NC(=O)c1cccs1)c1ccccc1	none
Cc1ccc(NC(=S)NC2CC3CCC(C2)N3Cc2ccco2)cc1C (stereo not drawn)	none
Cc1cc(Cl)ccc1NC(=S)NCc1ccccc1Cl	mIAP act 2.62
CC1CCCN(C(=O)C2(NC(=O)Nc3cccc(F)c3)CCCCC2)C1 (stereo not drawn)	mIAP act 3.1
Cc1cccc(-n2ncc3c(NCc4ccco4)ncnc32)c1	none
O=S(=O)(Nc1nc2ccccc2nc1NCc1ccco1)c1ccc(Cl)cc1	none
CCOC(=O)c1ccc(NC(=S)NCCC2=CCCCC2)cc1	mIAP act 2.6
S=C(NCc1ccc2c(c1)OCO2)Nc1ccc(-c2nc3ccccc3[nH]2)cc1	mIAP act 2.3
COc1ccc(CNC(=O)CSCc2cnn(-c3ccccc3)c2-n2cccc2)cc1	bIAP act 2.5
COc1cc(NC(=S)NCCC(c2ccccc2)c2ccccc2)c(OC)cc1Cl	mIAP act 3.5
Cc1ccc(C(=O)NNC(=O)c2csc(N3CCOCC3)n2)o1	none (no result: bIAP act, bIAP inhibitor)
O=C(N/N=C/C=C/c1ccccc1)c1n[nH]c2c1CCC2	hIAP activ 2.1
CCCNC(=O)c1ccc2c(c1)C1C3CCC(C3)C1C(c1ccccc1)N2 (stereo not drawn)	bIAP act 2
Cc1ccc2nc(N3C(=O)C(O)=C(C(=O)c4ccc(C)o4)C3c3ccco3)sc2c1 (stereo not drawn)	mIAP inh 50 (no result: bIAP act, bIAP inhibitor)
Cc1ccc(C)c(NC(=O)CCC(=O)N/N=C/c2ccc[nH]2)c1	none
OC[C@@H]1[C@@H](c2ccc(Cl)cc2)C(c2ccc(F)cc2)=NN1c1ccccc1	mIAP act 2 (no result: hIAP inh, hIAP activ, bIAP act, bIAP inhibitor)
O=C(N/N=C/c1cc(Br)cc(Br)c1O)c1cccc(S(=O)(=O)N2CCOCC2)c1	mIAP inh 41 (no result: bIAP act, bIAP inhibitor)
CC(C)(C)n1nc2c(c1NC(=O)c1ccc(Br)o1)CS(=O)C2 (stereo not drawn)	bIAP act 2.6
COc1cc(C(=O)N(CCN(C)C)CC2CCCN(Cc3ccccc3F)C2)ccc1C (stereo not drawn)	none (no result: bIAP act, bIAP inhibitor)
CN(C)c1ccc(N=Nc2nc3ccccc3n2C)cc1	mIAP inh 42 (no result: bIAP act, bIAP inhibitor)
CCCc1cc(C(=O)Nc2nccs2)cs1	mIAP inh 66
COCCn1c(N/N=C(C)/C=C/c2ccccc2)nc2c1c(=O)[nH]c(=O)n2C	bIAP act 2.8 (no result: hIAP inh, hIAP activ, mIAP inh, mIAP act)
CC(C)Cn1c(-c2ccccc2)nc(=S)c2c1CCCC2	none
COC(=O)c1ccc(OC(=O)CCN2c3ccccc3Sc3ccccc32)cc1	bIAP act 5.1
Cc1sc(NC(=O)c2ccco2)c(C(c2cccnc2)N2CCC(C)CC2)c1C (stereo not drawn)	none
COc1cc(/C=C(\C#N)C(=O)Nc2cccc3ncccc23)ccc1O	hIAP inh 42
COc1ccccc1Nc1nc(-c2cccs2)cs1	mIAP inh 42.6
Cc1ccc(S(=O)(=O)N2CCCCC2)cc1C(=O)NCc1ccc(S(N)(=O)=O)cc1	none (no result: bIAP act, bIAP inhibitor)
COc1cccc(-c2cnc(NCc3cc(Cl)ccc3O)n2C)c1	bIAP act 2.2
CC(C)c1ccc(NC(=S)NC2CCCCCC2)cc1	mIAP act 3.2
Cc1ccc(N=C2NC(=O)/C(=C\c3ccco3)S2)cc1	mIAP inh 45
Cc1ccc(-n2c(SCC(=O)N3CCCCC3)nc(O)c(Cc3ccccc3)c2=O)cc1	none (no result: bIAP act, bIAP inhibitor)
COc1ccc(C)cc1NC(=O)CSc1ccc(-c2ccco2)nn1	none (no result: bIAP act, bIAP inhibitor)
COc1cccc(NC(=O)C2CCN(S(=O)(=O)c3ccc4c(c3)CC(C)N4C(C)=O)CC2)c1 (stereo not drawn)	none (no result: bIAP act, bIAP inhibitor)
CCC(=O)Nc1ccc(/C(C)=N/NC(=O)c2c(-c3ccccc3Cl)noc2C)cc1	none
Cc1cccc(NC(=S)NCC(c2ccccc2)N(C)C)c1 (stereo not drawn)	none
Cc1ccccc1C(=O)NNC(=O)c1cc(N)cc([N+](=O)[O-])c1	none
CCCCSCCCNC(=O)Nc1ccc(C)c(C)c1	mIAP act 2.7
CN(CC(=O)Nc1ccccc1Sc1ccccc1)Cc1nc2ccccc2c(=O)[nH]1	none
CSc1ccccc1C(=O)N1CCCC(CCC(=O)NCc2ccc(F)c(F)c2)C1 (stereo not drawn)	none (no result: bIAP act, bIAP inhibitor)
Cc1ccc(C(C)C)cc1NC(=O)Nc1ccc([N+](=O)[O-])cc1	none (no result: bIAP act, bIAP inhibitor)
S=C(Nc1ccc(Oc2ccccc2)cc1)NC1CCCCC1	mIAP act 3.5
Cc1ccc(C)c(NC(=S)NCCSc2ccc(Cl)cc2)c1	none
CCOC(=O)c1ccc(NC(=O)NCc2ccccc2)cc1	none
CC1CCN(S(=O)(=O)N2CCC(C(=O)NCCc3ccccc3)CC2)CC1	none (no result: bIAP act, bIAP inhibitor)
Cn1nc(CC(=O)NC2CCCCCCCCCCC2)c2ccccc2c1=O	bIAP act 2.3
COc1ccc(C(C(=O)NC2CCCC2)N(Cc2ccc(F)cc2)C(=O)c2ccn[nH]2)cc1OC (stereo not drawn)	bIAP act 2.1
